Assay results published in ChEMBL document CHEMBL1136016, “Synthesis, biological activity, and molecular modeling investigation of new pyrazolo[4,3-e]-1,2,4-triazolo[1,5-c]pyrimidine derivatives as human A(3) adenosine receptor antagonists” (J Med Chem, 2002).
One block for each compound: values may come before it.

How the values were obtained:
[1] = biological target: Adenosine receptors; A2b & A3 (Homo sapiens) (UniProt P29275+P0DMS8); experiment: Selectivity ratio (h2B/hA3); assay type: protein assay
[2] = biological target: Adenosine receptors; A1 & A3 (Homo sapiens) (UniProt P30542+P0DMS8); experiment: Selectivity ratio (hA1/hA3); assay type: protein assay
[3] = biological target: T1, Adenosine receptor A1 (Homo sapiens, UniProt P30542); experiment: Displacement of [3H]DPCPX from human Adenosine A1 receptor expressed in CHO cells; range 265-400; assay type: cell-based
T1 sequence (P30542 whole entry): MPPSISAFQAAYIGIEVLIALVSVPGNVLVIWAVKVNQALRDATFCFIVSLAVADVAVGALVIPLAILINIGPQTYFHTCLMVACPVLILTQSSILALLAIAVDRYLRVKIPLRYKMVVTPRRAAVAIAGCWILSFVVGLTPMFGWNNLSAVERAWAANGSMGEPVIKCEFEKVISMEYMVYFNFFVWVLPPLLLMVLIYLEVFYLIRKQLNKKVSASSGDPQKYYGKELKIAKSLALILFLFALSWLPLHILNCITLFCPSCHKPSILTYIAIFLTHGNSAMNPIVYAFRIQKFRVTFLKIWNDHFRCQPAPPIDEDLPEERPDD
Method in brief: (§1)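 Human recombinant A1 receptor in CHO cell membranes, resuspended in 50 mM Tris HCl pH 7.4. Displacement run 120 min at 25 °C with 1 nM [3H]DPCPX, 50 µg protein per assay, and at least six to eight test concentrations. Nonspecific binding defined with CHA. Bound and free separated on glass-fiber filters; filter radioactivity counted. n = 3-6.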

[4] = biological target: T2, Adenosine receptor A2b (Homo sapiens, UniProt P29275); experiment: Displacement of [3H]DPCPX from human Adenosine A2B receptor expressed in HEK293 cells; range 56-103; assay type: cell-based
T2 sequence (P29275 whole entry): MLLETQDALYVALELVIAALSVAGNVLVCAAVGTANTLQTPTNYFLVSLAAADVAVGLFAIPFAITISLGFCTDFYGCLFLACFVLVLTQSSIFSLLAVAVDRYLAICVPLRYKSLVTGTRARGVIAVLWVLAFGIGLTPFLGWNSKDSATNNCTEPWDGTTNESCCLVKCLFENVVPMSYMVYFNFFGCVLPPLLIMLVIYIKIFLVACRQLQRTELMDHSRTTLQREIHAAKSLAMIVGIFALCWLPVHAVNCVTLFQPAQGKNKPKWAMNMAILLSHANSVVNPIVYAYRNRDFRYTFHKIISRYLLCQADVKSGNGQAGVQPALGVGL
Method in brief: (§2)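 Membranes from HEK-293 cells with human recombinant A2B receptor. Incubation 60 min at 25 °C in 50 mM Tris HCl, 10 mM MgCl2, 1 mM EDTA, 0.1 mM benzamidine, pH 7.4, with 2 IU/mL adenosine deaminase and 40 nM [3H]DPCPX. At least six to eight test concentrations. Nonspecific binding defined with NECA. n = 3-6.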

[5] = biological target: T3, Adenosine receptor A3 (Homo sapiens, UniProt P0DMS8); experiment: Displacement of [3H]MRE3008-F20 from human Adenosine A3 receptor expressed in HEK cells; range 0.24-0.48; assay type: cell-based, HEK293
T3 sequence (P0DMS8 whole entry): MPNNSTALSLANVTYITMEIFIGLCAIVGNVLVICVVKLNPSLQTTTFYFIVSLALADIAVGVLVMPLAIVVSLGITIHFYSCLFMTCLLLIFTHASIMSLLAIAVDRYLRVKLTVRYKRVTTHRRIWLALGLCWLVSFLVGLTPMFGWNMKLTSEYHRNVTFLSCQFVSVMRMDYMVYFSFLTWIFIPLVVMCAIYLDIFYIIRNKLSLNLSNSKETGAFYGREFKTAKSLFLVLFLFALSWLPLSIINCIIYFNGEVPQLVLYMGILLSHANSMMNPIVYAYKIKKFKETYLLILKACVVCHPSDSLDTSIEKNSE

[6] = biological target: T4, Adenosine receptor A2a (Homo sapiens, UniProt P29274); experiment: Displacement of [3H]SCH-58261 from human Adenosine A2A receptor expressed in HEK293 cells; range 123-162; assay type: cell-based
T4 sequence (P29274 whole entry): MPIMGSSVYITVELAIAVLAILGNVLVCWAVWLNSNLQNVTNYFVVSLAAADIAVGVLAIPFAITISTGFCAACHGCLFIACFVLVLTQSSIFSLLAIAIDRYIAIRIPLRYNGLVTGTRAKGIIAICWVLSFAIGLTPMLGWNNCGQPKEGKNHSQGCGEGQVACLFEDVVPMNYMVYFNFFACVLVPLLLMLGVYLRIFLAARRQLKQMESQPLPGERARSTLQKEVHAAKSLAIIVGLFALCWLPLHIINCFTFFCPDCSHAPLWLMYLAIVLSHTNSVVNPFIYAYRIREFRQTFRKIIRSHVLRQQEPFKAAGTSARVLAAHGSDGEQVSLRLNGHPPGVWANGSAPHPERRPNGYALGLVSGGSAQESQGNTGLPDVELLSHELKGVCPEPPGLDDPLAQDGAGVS

[7] = biological target: T3, Adenosine receptor A3; experiment: Inhibition of IB-MECA agonist-mediated cAMP production in CHO cell membranes expressing human Adenosine A3 receptor; range 1.8-5.6; assay type: functional, cell-based
[8] = biological target: T3, Adenosine receptor A3; experiment: biochemical
[9] = biological target: T2, Adenosine receptor A2b; experiment: Displacement of [3H]DPCPX from human Adenosine A2B receptor expressed in HEK293 cells; range 128-156; assay type: cell-based; method in brief: as §2
[10] = biological target: T1, Adenosine receptor A1; experiment: Displacement of [3H]DPCPX from human Adenosine A1 receptor expressed in CHO cells; range 885-1163; assay type: cell-based; method in brief: as §1
[11] = biological target: T4, Adenosine receptor A2a; experiment: Displacement of [3H]SCH-58261 from human Adenosine A2A receptor expressed in HEK293 cells; range 552-839; assay type: cell-based
[12] = biological target: T4, Adenosine receptor A2a; experiment: Displacement of [3H]SCH-58,261 from human Adenosine A2A receptor expressed in HEK293 cells; range 543-820; assay type: cell-based
[13] = biological target: T1, Adenosine receptor A1; experiment: Displacement of [3H]DPCPX from human Adenosine A1 receptor expressed in CHO cells; range 738-961; assay type: cell-based; method in brief: as §1
[14] = biological target: T2, Adenosine receptor A2b; experiment: Displacement of [3H]DPCPX from human Adenosine A2B receptor expressed in HEK293 cells; range 40-69; assay type: cell-based; method in brief: as §2
[15] = biological target: T3, Adenosine receptor A3; experiment: Displacement of [3H]MRE3008-F20 from human Adenosine A3 receptor expressed in HEK cells; range 0.22-0.40; assay type: cell-based, HEK293
[16] = biological target: T4, Adenosine receptor A2a; experiment: Displacement of [3H]SCH-58261 from human Adenosine A2A receptor expressed in HEK293 cells; range 174-230; assay type: cell-based
[17] = biological target: T2, Adenosine receptor A2b; experiment: Displacement of [3H]DPCPX from human Adenosine A2B receptor expressed in HEK293 cells; range 89-116; assay type: cell-based; method in brief: as §2
[18] = biological target: T3, Adenosine receptor A3; experiment: Displacement of [3H]MRE3008-F20 binding at human Adenosine A3 receptor expressed in HEK cells; range 0.82-1.01; assay type: cell-based, HEK293
[19] = biological target: T3, Adenosine receptor A3; experiment: Inhibition of IB-MECA agonist-mediated cAMP production in CHO cell membranes expressing human Adenosine A3 receptor; range 4.4-15.2; assay type: functional, cell-based
[20] = biological target: T1, Adenosine receptor A1; experiment: Displacement of [3H]DPCPX from human Adenosine A1 receptor expressed in CHO cells; range 332-479; assay type: cell-based; method in brief: as §1
[21] = biological target: T2, Adenosine receptor A2b; experiment: Displacement of [3H]DPCPX from human Adenosine A2B receptor expressed in HEK293 cells; range 34-62; assay type: cell-based
Method in brief: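 HEK-293 membranes expressing the human receptor were incubated 60 min at 25 °C. Six to eight test concentrations were used. Nonspecific binding was set with NECA. n = 3-6.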

[22] = biological target: T4, Adenosine receptor A2a; experiment: Displacement of [3H]SCH-58261 from human Adenosine A2A receptor expressed in HEK293 cells; range 8-18; assay type: cell-based
[23] = biological target: T3, Adenosine receptor A3; experiment: Displacement of [3H]MRE3008-F20 from human Adenosine A3 receptor expressed in HEK cells; range 0.31-0.56; assay type: cell-based, HEK293
[24] = biological target: T1, Adenosine receptor A1; experiment: Displacement of [3H]DPCPX from human Adenosine A1 receptor expressed in CHO cells; range 237-384; assay type: cell-based
Method in brief: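 Competition binding on membranes of CHO cells stably expressing human A1 receptor, resuspended in 50 mM Tris HCl pH 7.4. Incubation 120 min at 25 °C with 1 nM [3H]DPCPX, 50 µg protein per assay and at least six to eight test concentrations. CHA defined nonspecific binding. Bound ligand separated on glass-fibre filters and counted; n = 3-6.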

Ratio [1]: 224
Ratio [2]: 956
Ki [3]: 0.325 µM
Ki [4]: 0.076 µM
Ki [5]: 0.00034 µM
Ki [6]: 0.14 µM
Structure (SMILES): CCCn1cc2c(nc(NC(=O)Nc3ccc(Cl)cc3)n3nc(-c4ccco4)nc23)n1

Ratio [1]: 592
Ratio [2]: 4230
IC50 [7]: 0.0032 µM
Ki [8]: 0.00024 µM
Ki [9]: 0.142 µM
Ki [10]: 1.02 µM
Ki [11]: 0.68 µM
Structure (SMILES): Cn1cc2c(nc(NC(=O)Nc3ccc4c(c3)OCO4)n3nc(-c4ccco4)nc23)n1

Ki [12]: 0.667 µM
Ki [13]: 0.842 µM
Ratio [1]: 177
Ratio [2]: 2810
Ki [14]: 0.053 µM
Ki [15]: 0.0003 µM
Structure (SMILES): CCCn1cc2c(nc(NC(=O)Nc3ccc4c(c3)OCO4)n3nc(-c4ccco4)nc23)n1

Ratio [1]: 111
Ratio [2]: 440
Ki [16]: 0.2 µM
Ki [17]: 0.101 µM
Ki [18]: 0.00091 µM
IC50 [19]: 0.0082 µM
Ki [20]: 0.4 µM
Structure (SMILES): Cn1cc2c(nc(NC(=O)Nc3ccccc3Cl)n3nc(-c4ccco4)nc23)n1

Ratio [1]: 115
Ratio [2]: 755
Ki [21]: 0.046 µM
Ki [22]: 0.012 µM
Ki [23]: 0.0004 µM
Ki [24]: 0.302 µM
Structure (SMILES): CCCn1cc2c(nc(NC(=O)Nc3ccc(C)cc3)n3nc(-c4ccco4)nc23)n1
